Experimental data published in ChEMBL document CHEMBL5321266, “Discovery of a Series of Indane-Containing NBTIs with Activity against Multidrug-Resistant Gram-Negative Pathogens” (ACS Med Chem Lett, 2023).
Values after ≈ are worked out from the molar mass of the structure shown.

How the values were obtained:
[1] = system: Acinetobacter baumannii; test: Antibacterial activity against Acinetobacter baumannii ATCC 19606 incubated for 20 to 24 hrs by CLSI based broth microdilution method; format: functional; conditions: time 20-24 hrs
[2] = target: Voltage-gated inwardly rectifying potassium channel KCNH2 (Homo sapiens, UniProt Q12809); test: Inhibition of human ERG expressed in CHO cells by automated path clamp method; format: toxicity, cell-based; conditions: for inhibition (INH): human, cho
Voltage-gated inwardly rectifying potassium channel KCNH2, sequence (Q12809 whole entry): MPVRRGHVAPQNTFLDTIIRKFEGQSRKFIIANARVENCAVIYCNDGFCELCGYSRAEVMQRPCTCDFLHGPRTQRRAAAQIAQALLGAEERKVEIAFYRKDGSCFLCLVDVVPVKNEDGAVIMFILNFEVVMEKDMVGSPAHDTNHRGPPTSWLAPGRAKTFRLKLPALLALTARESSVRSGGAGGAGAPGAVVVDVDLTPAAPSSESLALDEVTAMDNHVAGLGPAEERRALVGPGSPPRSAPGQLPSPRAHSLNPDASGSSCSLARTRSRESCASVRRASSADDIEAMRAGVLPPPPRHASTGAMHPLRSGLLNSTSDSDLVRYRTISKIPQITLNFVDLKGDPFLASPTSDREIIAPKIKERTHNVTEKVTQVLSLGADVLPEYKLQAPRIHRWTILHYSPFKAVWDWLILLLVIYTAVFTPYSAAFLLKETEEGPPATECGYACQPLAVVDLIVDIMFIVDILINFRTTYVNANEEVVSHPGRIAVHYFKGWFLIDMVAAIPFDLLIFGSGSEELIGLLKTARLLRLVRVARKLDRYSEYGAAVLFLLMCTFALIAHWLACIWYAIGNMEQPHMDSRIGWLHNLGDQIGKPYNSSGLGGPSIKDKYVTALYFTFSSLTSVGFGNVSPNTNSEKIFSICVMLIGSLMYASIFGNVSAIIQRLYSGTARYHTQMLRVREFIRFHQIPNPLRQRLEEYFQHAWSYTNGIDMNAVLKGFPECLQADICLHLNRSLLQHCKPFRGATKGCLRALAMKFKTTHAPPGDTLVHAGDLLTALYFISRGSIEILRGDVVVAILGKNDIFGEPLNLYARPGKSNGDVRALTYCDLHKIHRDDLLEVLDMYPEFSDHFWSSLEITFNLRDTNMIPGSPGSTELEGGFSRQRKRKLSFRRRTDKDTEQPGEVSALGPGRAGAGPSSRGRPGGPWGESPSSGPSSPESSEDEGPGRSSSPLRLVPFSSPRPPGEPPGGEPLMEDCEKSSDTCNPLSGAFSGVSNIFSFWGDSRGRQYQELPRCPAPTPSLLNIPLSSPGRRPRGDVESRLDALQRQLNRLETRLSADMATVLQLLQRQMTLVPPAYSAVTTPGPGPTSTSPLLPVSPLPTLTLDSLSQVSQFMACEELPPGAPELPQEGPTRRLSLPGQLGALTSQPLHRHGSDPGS
Method in brief: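 Patch-clamp electrophysiology on the hERG ion channel, recorded at 37 °C; the IC₅₀ was determined.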

[3] = target: T1, DNA gyrase (Escherichia coli, UniProt P0AES4+P0AES6); test: Inhibition of Escherichia coli DNA gyrase ATPase activity incubated for 80 mins; format: protein-complex assay
[4] = system: Escherichia coli; test: Antibacterial activity against Escherichia coli ATCC 25922 incubated for 20 to 24 hrs by CLSI based broth microdilution method; format: functional; conditions: time 20-24 hrs
[5] = system: Klebsiella pneumoniae; test: Antibacterial activity against Klebsiella pneumoniae ATCC BAA-1705 incubated for 20 to 24 hrs by CLSI based broth microdilution method; format: functional; conditions: time 20-24 hrs
[6] = system: Pseudomonas aeruginosa; test: Antibacterial activity against Pseudomonas aeruginosa ATCC 27853 incubated for 20 to 24 hrs by CLSI based broth microdilution method; format: functional; conditions: time 20-24 hrs
[7] = target: T1, DNA gyrase; test: Inhibition of Escherichia coli DNA gyrase supercoiling activity using relaxed pBR322 DNA as substrate preincubated for 5 mins followed by enzyme addition and measured after 1 hr by agarose gel electrophoresis; format: protein-complex assay
[8] = Inhibition of Escherichia coli topoisomerase 4 decatenation activity using kDNA as substrate preincubated for 5 mins followed by enzyme addition and measured after 1 hr by agarose gel electrophoresis method
[9] = target: DNA topoisomerase 2-alpha (Homo sapiens, UniProt P11388); test: Inhibition of human topoisomerase 2 alpha decatenation activity using kDNA as substrate preincubated for 5 mins followed by enzyme addition and measured after 1 hr by agarose gel electrophoresis
DNA topoisomerase 2-alpha, sequence (P11388 whole entry): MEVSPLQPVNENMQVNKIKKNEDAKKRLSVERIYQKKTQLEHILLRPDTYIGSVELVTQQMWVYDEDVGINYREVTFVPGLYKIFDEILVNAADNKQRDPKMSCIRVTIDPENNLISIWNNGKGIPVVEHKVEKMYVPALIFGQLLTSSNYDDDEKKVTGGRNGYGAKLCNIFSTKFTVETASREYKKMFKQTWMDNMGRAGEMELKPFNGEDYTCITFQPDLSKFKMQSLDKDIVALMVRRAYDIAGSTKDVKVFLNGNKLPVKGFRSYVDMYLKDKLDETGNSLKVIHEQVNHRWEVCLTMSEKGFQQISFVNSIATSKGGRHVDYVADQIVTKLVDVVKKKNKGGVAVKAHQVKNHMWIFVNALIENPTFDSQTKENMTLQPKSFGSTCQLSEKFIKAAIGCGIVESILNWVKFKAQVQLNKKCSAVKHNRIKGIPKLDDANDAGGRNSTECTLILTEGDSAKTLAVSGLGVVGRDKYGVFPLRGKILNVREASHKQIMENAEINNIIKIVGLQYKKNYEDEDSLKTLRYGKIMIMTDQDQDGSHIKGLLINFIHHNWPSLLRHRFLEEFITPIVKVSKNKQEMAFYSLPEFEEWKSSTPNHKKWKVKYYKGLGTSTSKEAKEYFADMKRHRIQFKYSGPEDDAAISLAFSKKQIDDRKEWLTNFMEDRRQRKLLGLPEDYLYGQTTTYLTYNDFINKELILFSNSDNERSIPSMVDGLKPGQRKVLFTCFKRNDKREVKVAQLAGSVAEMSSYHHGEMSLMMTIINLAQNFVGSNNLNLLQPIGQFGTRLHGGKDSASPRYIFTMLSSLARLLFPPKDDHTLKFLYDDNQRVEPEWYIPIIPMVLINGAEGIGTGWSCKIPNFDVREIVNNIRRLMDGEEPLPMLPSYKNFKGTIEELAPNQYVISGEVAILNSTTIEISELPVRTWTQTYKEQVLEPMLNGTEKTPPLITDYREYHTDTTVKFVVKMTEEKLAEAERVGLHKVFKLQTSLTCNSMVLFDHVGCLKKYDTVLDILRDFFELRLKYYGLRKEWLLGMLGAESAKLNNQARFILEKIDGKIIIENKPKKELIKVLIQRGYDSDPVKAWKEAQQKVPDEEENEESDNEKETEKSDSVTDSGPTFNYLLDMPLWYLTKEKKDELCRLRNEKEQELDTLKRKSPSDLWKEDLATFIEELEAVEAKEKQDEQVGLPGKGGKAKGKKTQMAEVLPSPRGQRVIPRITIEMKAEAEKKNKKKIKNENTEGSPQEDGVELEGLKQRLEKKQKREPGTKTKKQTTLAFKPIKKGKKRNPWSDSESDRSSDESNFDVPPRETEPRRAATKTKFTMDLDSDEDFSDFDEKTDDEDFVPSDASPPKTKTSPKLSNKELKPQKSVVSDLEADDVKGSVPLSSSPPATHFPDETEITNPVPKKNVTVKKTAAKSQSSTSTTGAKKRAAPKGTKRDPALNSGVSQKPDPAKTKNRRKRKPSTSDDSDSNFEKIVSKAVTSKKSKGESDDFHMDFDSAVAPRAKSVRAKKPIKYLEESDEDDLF

SMILES	MIC [1] [µg/mL]	inhibition (INH) [2]	IC50 [3] [nM]	MIC [4] [µg/mL]	MIC [5] [µg/mL]	MIC [6] [µg/mL]	IC50 [2] [nM]	IC50 [7] [nM]	IC50 [8] [nM]	IC50 [9] [nM]
O=C1COc2ccc(N3CC(CCNC4Cc5cccc(Cl)c5C4)OC3=O)nc2N1 (stereo not given)	4 (≈ 9.33 µM)	Active	290	2 (≈ 4.66 µM)	16 (≈ 37.3 µM)	16 (≈ 37.3 µM)	–	–	–	–
N#Cc1cccc2c1CC(CNCCC1CN(c3ccc4c(n3)NC(=O)CO4)C(=O)O1)C2 (stereo not given)	0.125 (≈ 0.288 µM)	–	21	≤ 0.06	1 (≈ 2.31 µM)	0.5 (≈ 1.15 µM)	900	100	160	> 100000
O=C1COc2ccc(N3CC(CCNCC4Cc5cccc(Cl)c5C4)OC3=O)nc2N1 (stereo not given)	0.125 (≈ 0.282 µM)	Active	90	0.125 (≈ 0.282 µM)	2 (≈ 4.52 µM)	2 (≈ 4.52 µM)	–	–	–	–
O=c1cc(NCC2CN(CC3Cc4ccnc(Cl)c4C3)C2)c2cc(F)ccc2o1 (stereo not given)	4 (≈ 9.66 µM)	Active	160	2 (≈ 4.83 µM)	32 (≈ 77.3 µM)	8 (≈ 19.3 µM)	–	–	–	–
O=C1COc2ccc(N3CC(CNCC4Cc5cccc(Cl)c5C4)OC3=O)nc2N1 (stereo not given)	1 (≈ 2.33 µM)	Active	230	0.5 (≈ 1.17 µM)	32 (≈ 74.6 µM)	8 (≈ 18.7 µM)	–	–	–	–
O=C1COc2ccc(N3CC(CNCCC4Cc5cccc(Cl)c5C4)OC3=O)nc2N1 (stereo not given)	0.25 (≈ 0.564 µM)	Active	90	0.25 (≈ 0.564 µM)	4 (≈ 9.03 µM)	1 (≈ 2.26 µM)	–	–	–	–
O=C1COc2ccc(N3CC(CCCNC4Cc5ccccc5C4)OC3=O)nc2N1 (stereo not given)	8 (≈ 19.6 µM)	Active	270	2 (≈ 4.9 µM)	16 (≈ 39.2 µM)	8 (≈ 19.6 µM)	–	–	–	–
N#Cc1cccc2c1CC(NCCCC1CN(c3ccc4c(n3)NC(=O)CO4)C(=O)O1)C2 (stereo not given)	0.5 (≈ 1.15 µM)	Active	57	0.25 (≈ 0.577 µM)	2 (≈ 4.61 µM)	2 (≈ 4.61 µM)	–	–	–	–
O=C1COc2ccc(N3CC(CCNCC4Cc5ccccc5C4)OC3=O)nc2N1 (stereo not given)	2 (≈ 4.9 µM)	Active	180	1 (≈ 2.45 µM)	8 (≈ 19.6 µM)	8 (≈ 19.6 µM)	–	–	–	–
O=C1COc2ccc(N3CC(CCNCC4Cc5cccc(F)c5C4)OC3=O)nc2N1 (stereo not given)	0.5 (≈ 1.17 µM)	Active	100	0.5 (≈ 1.17 µM)	4 (≈ 9.38 µM)	4 (≈ 9.38 µM)	–	–	–	–
O=C1COc2ccc(N3CC(CCCNC4Cc5cccc(F)c5C4)OC3=O)nc2N1 (stereo not given)	1 (≈ 2.34 µM)	Active	120	0.5 (≈ 1.17 µM)	4 (≈ 9.38 µM)	4 (≈ 9.38 µM)	–	–	–	–
O=C1COc2ccc(N3CC(CNC4Cc5cccc(Cl)c5C4)OC3=O)nc2N1 (stereo not given)	4 (≈ 9.64 µM)	Active	580	8 (≈ 19.3 µM)	> 64	> 64	–	–	–	–
O=C1COc2ccc(N3CC(CCCNC4Cc5cccc(Cl)c5C4)OC3=O)nc2N1 (stereo not given)	0.5 (≈ 1.13 µM)	Active	72	0.25 (≈ 0.564 µM)	2 (≈ 4.52 µM)	2 (≈ 4.52 µM)	–	–	–	–
O=C1COc2ccc(N3CC(CCNCCC4Cc5cccc(Cl)c5C4)OC3=O)nc2N1 (stereo not given)	1 (≈ 2.19 µM)	Active	120	0.5 (≈ 1.09 µM)	8 (≈ 17.5 µM)	4 (≈ 8.75 µM)	–	–	–	–
O=C1COc2ccc(N3CC(CCCNC4CCc5c(Cl)cccc54)OC3=O)nc2N1 (stereo not given)	8 (≈ 18.1 µM)	Active	190	2 (≈ 4.52 µM)	16 (≈ 36.1 µM)	8 (≈ 18.1 µM)	–	–	–	–
O=C1COc2ccc(N3CC(CCCNC4Cc5ccc(Cl)cc5C4)OC3=O)nc2N1 (stereo not given)	4 (≈ 9.03 µM)	Active	250	2 (≈ 4.52 µM)	8 (≈ 18.1 µM)	16 (≈ 36.1 µM)	–	–	–	–
O=C1COc2ccc(N3CC(CCCNC4Cc5ccc(F)cc5C4)OC3=O)nc2N1 (stereo not given)	4 (≈ 9.38 µM)	Active	160	1 (≈ 2.34 µM)	8 (≈ 18.8 µM)	16 (≈ 37.5 µM)	–	–	–	–
